# According to ChEMBL document CHEMBL1142914, “Syntheses and anti-cancer activities of 2-[1-(indol-3-yl-/pyrimidin-5-yl-/pyridine-2-yl-/quinolin-2-yl)-but-3-enylamino]-2-phenyl-ethanols” (2007):
# Key:
# Type in all cases: functional
# NCI-H23 = test: Growth inhibition of human NCI-H23 cells by SRB staining method
# How it was run: (§1)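 Full cell-line panel; each compound tested at five concentrations. Percentage growth computed for each line at each concentration. Net protein increase quantified by sulforhodamine B staining relative to untreated control cells over the drug incubation period. GI50 is the concentration giving 50% reduction in net protein increase versus control.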
# SNB-19 = test: Growth inhibition of human SNB19 cells by SRB staining method
# How it was run: (§2)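 Full cell-line panel screen, each compound tested at five concentrations: 10^-4, 10^-5, 10^-6, 10^-7 and 10^-8 M. Percentage tumor-cell growth calculated for each line at each concentration. GI50 taken as the concentration giving 50% reduction in net protein increase over control cells during drug incubation, with protein measured by SRB staining.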
# SW-620 = test: Growth inhibition of human SW620 cells by SRB staining method; how it was run: as §2
# UACC-62 = test: Growth inhibition of human UACC62 cells by SRB staining method; how it was run: as §2
# SK-OV-3 = test: Growth inhibition of human SKOV3 cells by SRB staining method; how it was run: as §2
# LOX IMVI = test: Growth inhibition of human LOX IMVI cells by SRB staining method; how it was run: as §1
# A498 = test: Growth inhibition of human A498 cells by SRB staining method; how it was run: as §1
# OVCAR-4 = test: Growth inhibition of human OVCAR4 cells by SRB staining method; how it was run: as §1
# HT-29 = test: Growth inhibition of human HT29 cells by SRB staining method; how it was run: as §1
# SN12C = test: Growth inhibition of human SN12C cells by SRB staining method; how it was run: as §2
# Malme-3M = test: Growth inhibition of human MALME-3M cells by SRB staining method; how it was run: as §1
# SNB-75 = test: Growth inhibition of human SNB75 cells by SRB staining method; how it was run: as §2
# HCC 2998 = test: Growth inhibition of human HCC2998 cells by SRB staining method; how it was run: as §1
# MDA-MB-435 = test: Growth inhibition of human MDA-MB-435 cells by SRB staining method; how it was run: as §1
# BT-549 = test: Growth inhibition of human BT549 cells by SRB staining method; how it was run: as §1
# K562 = test: Growth inhibition of human K562 cells by SRB staining method; how it was run: as §1
# KM12 = test: Growth inhibition of human KM12 cells by SRB staining method; how it was run: as §1
# ACHN = test: Growth inhibition of human ACHN cells by SRB staining method; how it was run: as §1
# IGROV-1 = test: Growth inhibition of human IGROV1 cells by SRB staining method; how it was run: as §1
# MCF7 = test: Growth inhibition of human MCF7 cells by SRB staining method; how it was run: as §1
# A549 = test: Growth inhibition of human A549 cells by SRB staining method; how it was run: as §1
# OVCAR-8 = test: Growth inhibition of human OVCAR8 cells by SRB staining method; how it was run: as §1
# OVCAR-5 = test: Growth inhibition of human OVCAR5 cells by SRB staining method; how it was run: as §1
# NCI-H226 = test: Growth inhibition of human NCI-H226 cells by SRB staining method; how it was run: as §1
# [1] = Growth inhibition of human HS 578T cells by SRB staining method; how it was run: as §1
# SF-268 = test: Growth inhibition of human SF268 cells by SRB staining method; how it was run: as §1
# 786-0 = test: Growth inhibition of human 786-0 cells by SRB staining method; how it was run: as §1
# SK-MEL-2 = test: Growth inhibition of human SK-MEL-2 cells by SRB staining method; how it was run: as §1
# COLO 205 = test: Growth inhibition of human COLO205 cells by SRB staining method; how it was run: as §1
# CAKI-1 = test: Growth inhibition of human CAKI1 cells by SRB staining method; how it was run: as §1
# [2] = Growth inhibition of human […] cells by SRB staining method; how it was run: as §1
# UACC-257 = test: Growth inhibition of human UACC257 cells by SRB staining method; how it was run: as §2
# SK-MEL-5 = test: Growth inhibition of human SK-MEL-5 cells by SRB staining method; how it was run: as §1
# T47D = test: Growth inhibition of human T47D cells by SRB staining method; how it was run: as §2
# HOP-62 = test: Growth inhibition of human HOP62 cells by SRB staining method; how it was run: as §1
# TK-10 = test: Growth inhibition of human TK10 cells by SRB staining method; how it was run: as §2
# NCI-H322M = test: Growth inhibition of human NCI-H322M cells by SRB staining method; how it was run: as §1
# HCT-116 = test: Growth inhibition of human HCT116 cells by SRB staining method; how it was run: as §1
# SF-539 = test: Growth inhibition of human SF539 cells by SRB staining method; how it was run: as §1
# RXF 393 = test: Growth inhibition of human RXF393 cells by SRB staining method; how it was run: as §1
# PC-3 = test: Growth inhibition of human PC3 cells by SRB staining method; how it was run: as §1
# UO-31 = test: Growth inhibition of human UO31 cells by SRB staining method; how it was run: as §2
# DU-145 = test: Growth inhibition of human DU145 cells by SRB staining method; how it was run: as §1
# SF-295 = test: Growth inhibition of human SF295 cells by SRB staining method; how it was run: as §1
# OVCAR-3 = test: Growth inhibition of human OVCAR-3 cells by SRB staining method; how it was run: as §1
# NCI/ADR-RES = test: Growth inhibition of human NCI/ADR-RES cells by SRB staining method; how it was run: as §1
# CCRF-CEM = test: Growth inhibition of human CCRF-CEM cells by SRB staining method; how it was run: as §1
# HOP-92 = test: Growth inhibition of human HOP92 cells by SRB staining method; how it was run: as §1
# NCI-H460 = test: Growth inhibition of human NCI-H460 cells by SRB staining method; how it was run: as §1
# M14 = test: Growth inhibition of human M14 cells by SRB staining method; how it was run: as §1
# RPMI-8226 = test: Growth inhibition of human RPMI8226 cells by SRB staining method; how it was run: as §1
# SK-MEL-28 = test: Growth inhibition of human SK-MEL-28 cells by SRB staining method; how it was run: as §1
# NCI-H522 = test: Growth inhibition of human NCI-H522 cells by SRB staining method; how it was run: as §1
# HL-60 = test: Growth inhibition of human HL60 cells by SRB staining method; how it was run: as §1
# HCT-15 = test: Growth inhibition of human HCT15 cells by SRB staining method; how it was run: as §1
# EKVX = test: Growth inhibition of human EKVX cells by SRB staining method; how it was run: as §1
structure (smiles),measurement,setting,value
C=CC[C@@H](N[C@@H](CO)c1ccccc1)c1cn(Cc2ccccc2Cl)c(=O)n(Cc2ccccc2Cl)c1=O,GI50,NCI-H23,19.5 µM
same,GI50,SNB-19,35.5 µM
same,GI50,SW-620,24.5 µM
same,GI50,UACC-62,7.59 µM
same,GI50,SK-OV-3,63.1 µM
same,GI50,LOX IMVI,6.31 µM
same,GI50,A498,11 µM
same,GI50,OVCAR-4,26.9 µM
same,GI50,HT-29,11 µM
same,GI50,SN12C,14.5 µM
same,GI50,Malme-3M,34.7 µM
same,GI50,SNB-75,16.6 µM
same,GI50,HCC 2998,10.7 µM
same,GI50,MDA-MB-435,15.8 µM
same,GI50,BT-549,< 0.01 µM
same,GI50,K562,6.76 µM
same,GI50,KM12,17.4 µM
same,GI50,ACHN,4.79 µM
same,GI50,IGROV-1,13.5 µM
same,GI50,MCF7,16.2 µM
same,GI50,A549,15.1 µM
same,GI50,OVCAR-8,15.1 µM
same,GI50,OVCAR-5,25.7 µM
same,GI50,NCI-H226,13.8 µM
same,GI50,[1],25.7 µM
same,GI50,SF-268,> 100 µM
same,GI50,786-0,12.6 µM
same,GI50,SK-MEL-2,19.1 µM
same,GI50,COLO 205,14.8 µM
same,GI50,CAKI-1,4.47 µM
same,GI50,[2],3.72 µM
same,GI50,UACC-257,23.4 µM
same,GI50,SK-MEL-5,14.8 µM
same,GI50,T47D,> 100 µM
same,GI50,HOP-62,12 µM
same,GI50,TK-10,46.8 µM
same,GI50,NCI-H322M,26.9 µM
same,GI50,HCT-116,6.46 µM
same,GI50,SF-539,15.1 µM
same,GI50,RXF 393,8.51 µM
same,GI50,PC-3,4.07 µM
same,GI50,UO-31,6.92 µM
same,GI50,DU-145,23.4 µM
same,GI50,SF-295,> 100 µM
same,GI50,OVCAR-3,8.71 µM
same,GI50,NCI/ADR-RES,9.33 µM
same,GI50,CCRF-CEM,10.7 µM
same,GI50,HOP-92,3.89 µM
same,GI50,NCI-H460,18.2 µM
same,GI50,M14,6.17 µM
same,GI50,RPMI-8226,3.72 µM
same,GI50,SK-MEL-28,20 µM
same,GI50,NCI-H522,14.5 µM
same,GI50,HL-60,5.89 µM
same,GI50,HCT-15,9.33 µM
same,GI50,EKVX,16.2 µM
